AHR act: AHR activators, primary screen, cell-based, luminescence, luciferase reporter, human | AHR-responsive luciferase reporter cells | activation, % at 5 µM | 320,000 compounds, 2.5% hits | AID 2796, 2010; in the data active = activation above about 47%;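 note: 0% = vehicle wells and 100% = reference agonist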
FXN GAA850 act: FXN promoter activators, primary screen, cell-based, luciferase luminescence, HEK293 lucGAA850 | HEK293 lucGAA850 FXN promoter luciferase reporter, 24 h; percent of 10 µM SAHA response | activation, % at 6 µM | 360,000 compounds, 0.56% hits | AID 540364, 2011;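 active = activation above the average of all compounds screened plus 3 SD, cutoff fixed separately per campaign, cut at about 7.5% in these data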;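 note: 0% = DMSO wells and 100% = 10 µM SAHA wells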
SR-BI uptake up: activators of SR-BI mediated DiI-HDL uptake, primary screen, ldlA[mSR-BI] CHO cells, DiI fluorescence; 320,000 compounds, 0.096% hits; 3 h; 100 = double the neutral-control signal; activation, % at 12.5 µM;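 active = mean replicate activation of at least 60% and every replicate at or above 60%; inconclusive = mean or all-replicate condition met, but not both; inactive = mean below 60% and not all replicates reaching 60%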;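 note: 0% = median plate neutral-control signal and 100% = twice that signal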
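Test system: SR-BI-overexpressing, LDLR-lacking CHO cells. Measured by: DiI fluorescence, bottom read. Medium: Ham's F12 with 0.5% BSA, HEPES 25 mM, pH 7.4. Timing: 3 h uptake period with compound, 37 °C.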
JMJD2C inh: inhibitors of GASC-1 histone demethylase, primary screen, biochemical, fluorescence, DELFIA europium; Lysine-specific demethylase 4C (Homo sapiens), Q9H3R0; GST-JMJD2C(1-420) H3K9me3 demethylation; inhibition, % at 2.35 µM; 330,000 compounds, 0.069% hits; AID 2099, 2009;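 active = more than half of a compound's replicate wells show inhibition beyond 50%, single wells judged on their own value; inconclusive = some, but no more than half, of replicates pass 50% inhibition; inactive = no replicate passes 50% inhibition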;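 note: signal counts dimethyl H3K9 product captured on neutravidin plate; 0% = median of DMSO wells and 100% = 0.3 times that DMSO median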
Target sequence (Q9H3R0 1-420 limits assumed): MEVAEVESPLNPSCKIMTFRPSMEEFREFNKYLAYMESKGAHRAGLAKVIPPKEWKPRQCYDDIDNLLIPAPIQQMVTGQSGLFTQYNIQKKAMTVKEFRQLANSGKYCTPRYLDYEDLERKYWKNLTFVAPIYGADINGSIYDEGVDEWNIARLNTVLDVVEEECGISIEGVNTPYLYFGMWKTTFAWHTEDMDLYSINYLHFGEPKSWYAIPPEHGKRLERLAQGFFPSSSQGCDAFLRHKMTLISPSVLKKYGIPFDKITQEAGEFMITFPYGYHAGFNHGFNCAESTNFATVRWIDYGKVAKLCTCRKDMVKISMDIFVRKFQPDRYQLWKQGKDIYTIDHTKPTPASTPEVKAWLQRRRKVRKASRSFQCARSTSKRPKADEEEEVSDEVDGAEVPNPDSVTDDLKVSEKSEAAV
SR-BI HDL uptake: inhibitors of SR-BI mediated HDL lipid uptake, primary screen, ldlA[mSR-BI] cells, fluorescence, single point; ldlA[mSR-BI] CHO cells, DiI-HDL uptake fluorescence, 3 h; inhibition, % at 12.5 µM; 320,000 compounds, 0.96% hits;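 active = mean replicate inhibition of at least 70% and a set share of replicates each scoring 70 or more; inconclusive = meets just one of the two criteria; inactive = fails both criteria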;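 note: 0% = median of neutral control wells and 100% = median of positive control wells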
Starred values were filed as active, the others as inactive. The list is not random: actives were taken first. Their share in the collection is about 3.7%.

Screening COc1ccc(C2Nc3cc(OC)ccc3-n3cccc32)cc1 (stereo not drawn) returned AHR act 60*, FXN GAA850 act 3, SR-BI uptake up -68, JMJD2C inh 0 and SR-BI HDL uptake 68.
Cc1oc2cc(O)ccc2c(=O)c1Oc1ccccc1 was read as AHR act 26, FXN GAA850 act -3, SR-BI uptake up 22, JMJD2C inh 9 and SR-BI HDL uptake -22.
COc1ccc(/C=C/c2nnc(NC(C)=O)s2)cc1 was read as AHR act 18, FXN GAA850 act 4, SR-BI uptake up -11, JMJD2C inh 7 and SR-BI HDL uptake 11.
c1ccc(Cn2nnc3c(Nc4ccc5c(c4)OCO5)nc(C4CC4)nc32)cc1 was read as AHR act 70*, FXN GAA850 act -1, SR-BI uptake up -29, JMJD2C inh -1 and SR-BI HDL uptake 29.
CC(C)C(=O)N1CCN(c2ccccc2NC(=S)NC(=O)c2ccco2)CC1 was read as AHR act 8, FXN GAA850 act 1, SR-BI uptake up -81, JMJD2C inh 2 and SR-BI HDL uptake 81*.
For CC(C)CCN1CCN(Cc2coc3ccccc3c2=O)CC1CCO (stereo not drawn) the results were AHR act 4, FXN GAA850 act -1, SR-BI uptake up 9, JMJD2C inh 0 and SR-BI HDL uptake -9.
`O=C(CSc1nnc2c3ccccc3c3ccccc3c2n1)Nc1ccccc1` gave AHR act 47* and JMJD2C inh -1.
CCCCNC(=O)c1ccc2c(c1)C(=O)N(Cc1ccncc1)C2=O was read as FXN GAA850 act -1, SR-BI uptake up 7, JMJD2C inh 0 and SR-BI HDL uptake -7.
For COc1cccc(NCc2cc(=O)oc3cc(-c4ccccc4)c(O)cc23)c1 the results were AHR act 76*, FXN GAA850 act 2, SR-BI uptake up -10, JMJD2C inh -10 and SR-BI HDL uptake 10.
Nc1nc(N)c(N=Nc2ccc(Cl)cc2)c(=O)[nH]1 was read as AHR act 8, FXN GAA850 act 5, SR-BI uptake up 16, JMJD2C inh -1 and SR-BI HDL uptake -16.
Screening CN(C)c1cc(-c2ccc(Cl)cc2)oc(=O)c1Cl returned AHR act 56*, FXN GAA850 act 1, SR-BI uptake up -51, JMJD2C inh 5 and SR-BI HDL uptake 51.
`O=C(NCCc1ccccc1)c1ccccc1C(=O)NCCc1ccccc1` gave AHR act 70*, FXN GAA850 act 1 and JMJD2C inh 7.
Screening COc1c(C(=O)Nc2ccc(Br)cn2)ccc2ccccc12 returned AHR act 45, FXN GAA850 act 5, SR-BI uptake up 0, JMJD2C inh 1 and SR-BI HDL uptake 0.
For COc1ccccc1NC(=O)c1csc2c1CCCC2 the results were AHR act 69*, FXN GAA850 act 0, SR-BI uptake up -67, JMJD2C inh 0 and SR-BI HDL uptake 67.
For COc1ccc(CCNC(=O)CC2SC(=NCc3ccccc3)NC2=O)cc1 (stereo not drawn) the results were AHR act 3, FXN GAA850 act 2, SR-BI uptake up -5, JMJD2C inh -27 and SR-BI HDL uptake 5.
COc1ccc(CN2CCCCC2C)c(C)c1C (stereo not drawn) was read as AHR act 3, FXN GAA850 act -1, SR-BI uptake up 11, JMJD2C inh 50* and SR-BI HDL uptake -11.
Screening COc1ccc(NC(=O)COC(=O)CN2C(=O)C3CCCCC3C2=O)cc1 (stereo not drawn) returned FXN GAA850 act 0.
`Cc1ccnc(NC(=O)c2cccc(S(=O)(=O)Nc3ccc(C)cc3C)c2)c1` gave AHR act 61*, FXN GAA850 act 0, SR-BI uptake up -23, JMJD2C inh -4 and SR-BI HDL uptake 23.
`c1cncc(CSc2ccc(-c3ccc4c(c3)OCO4)nn2)c1` gave AHR act 95*, FXN GAA850 act 3, SR-BI uptake up 1, JMJD2C inh 44 and SR-BI HDL uptake -1.
Screening COc1ccccc1NC(=O)C(=O)N/N=C/c1cccs1 returned AHR act 47*, FXN GAA850 act 7, SR-BI uptake up -8, JMJD2C inh 16 and SR-BI HDL uptake 8.
Screening CCN(CC)c1ccc(C2C(C(=O)OC(C)C)C(=O)CC(C)(O)C2C(=O)OC(C)C)cc1 (stereo not drawn) returned AHR act 1, FXN GAA850 act -4, SR-BI uptake up 3, JMJD2C inh 16 and SR-BI HDL uptake -3.
For O=C(Nc1cc(Cl)ccc1Oc1ccccc1)c1ccccc1F the results were AHR act 65*, FXN GAA850 act 1, SR-BI uptake up -25, JMJD2C inh -3 and SR-BI HDL uptake 25.
Cc1ccc(C2=NN3C(C2)c2ccccc2OC32C(=O)Nc3ccccc32)cc1 (stereo not drawn) was read as AHR act 47*, FXN GAA850 act 1, SR-BI uptake up -11, JMJD2C inh 9 and SR-BI HDL uptake 11.
For Cc1cccc(N2CC(C(=O)Nc3nnc(SCc4ccccn4)s3)CC2=O)c1 (stereo not drawn) the results were AHR act 0, FXN GAA850 act 0, SR-BI uptake up -14, JMJD2C inh 5 and SR-BI HDL uptake 14.
For Cc1ccc2[nH]c3c(NCc4ccccc4)ncnc3c2c1 the results were JMJD2C inh 2.
For CC1CCN(c2ccccc2NC(=S)NC(=O)c2ccc(-c3cccc([N+](=O)[O-])c3)o2)CC1 the results were AHR act 1, FXN GAA850 act -1, SR-BI uptake up -62, JMJD2C inh -2 and SR-BI HDL uptake 62.
O=C(O)CCN1C(=O)/C(=C\c2ccc(-c3nc4ccccc4s3)o2)SC1=S was read as AHR act 11, FXN GAA850 act 1, SR-BI uptake up 8, JMJD2C inh -26 and SR-BI HDL uptake -8.
COc1cc(NC(=O)c2ccc3c(c2)OCCO3)ccc1NC(=O)c1cccs1 was read as AHR act -3, FXN GAA850 act 0, SR-BI uptake up -74, JMJD2C inh 5 and SR-BI HDL uptake 74*.
For COc1ccccc1NC(=O)Nc1nc(CC(=O)Nc2ccc(F)cc2)cs1 the results were AHR act 32, FXN GAA850 act 0, SR-BI uptake up -44, JMJD2C inh -2 and SR-BI HDL uptake 44.

Compound activity deposited in PubChem by several laboratories.
